For one test, the target named is M3 muscarinic receptor (Homo sapiens, UniProt P20309). The format is cell-based.
Another test concerns the target P2Y1R (Homo sapiens, UniProt P47900). The format is cell-based.
Test [1] relates to Gαq. To be noted: cited from earlier work.
Another test has as its system Gβγ. To be noted: 10 μM, 5 min pretreatment; compared with PTX 50 ng/ml for 6 h; cited from earlier work.
Test [2] has as its system Gαq. To be noted: 10 μM, 5 min pretreatment; cited from earlier work.
In a further test the test system is Gα15. To be noted: cited from earlier work.
A further test relates to Gαi subunits. To be noted: cited from earlier work.
For the next test, the target named is M2 muscarinic receptor (Homo sapiens, UniProt P08172). The format is cell-based.
Chain of M2 muscarinic receptor (P08172 whole entry): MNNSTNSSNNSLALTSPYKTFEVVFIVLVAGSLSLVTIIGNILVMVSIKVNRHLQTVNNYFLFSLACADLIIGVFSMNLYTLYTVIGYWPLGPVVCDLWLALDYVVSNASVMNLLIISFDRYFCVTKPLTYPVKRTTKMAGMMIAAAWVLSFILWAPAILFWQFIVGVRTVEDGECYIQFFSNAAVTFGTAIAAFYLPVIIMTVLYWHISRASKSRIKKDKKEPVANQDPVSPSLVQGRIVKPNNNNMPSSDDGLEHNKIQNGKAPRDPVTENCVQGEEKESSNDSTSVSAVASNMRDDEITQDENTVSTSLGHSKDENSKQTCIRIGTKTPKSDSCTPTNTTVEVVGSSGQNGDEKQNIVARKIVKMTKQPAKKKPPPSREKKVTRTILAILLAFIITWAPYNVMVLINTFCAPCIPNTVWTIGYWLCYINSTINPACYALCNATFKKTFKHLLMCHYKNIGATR
Another test concerns the target human A1AR (Gi-coupled) (Homo sapiens, UniProt P30542). The format is cell-based.
For a further test, the target named is P2Y1R (Gq-coupled) (Homo sapiens, UniProt P47900). The test is classed as cell-based.
Chain of P2Y1R (Gq-coupled) (P47900 whole entry): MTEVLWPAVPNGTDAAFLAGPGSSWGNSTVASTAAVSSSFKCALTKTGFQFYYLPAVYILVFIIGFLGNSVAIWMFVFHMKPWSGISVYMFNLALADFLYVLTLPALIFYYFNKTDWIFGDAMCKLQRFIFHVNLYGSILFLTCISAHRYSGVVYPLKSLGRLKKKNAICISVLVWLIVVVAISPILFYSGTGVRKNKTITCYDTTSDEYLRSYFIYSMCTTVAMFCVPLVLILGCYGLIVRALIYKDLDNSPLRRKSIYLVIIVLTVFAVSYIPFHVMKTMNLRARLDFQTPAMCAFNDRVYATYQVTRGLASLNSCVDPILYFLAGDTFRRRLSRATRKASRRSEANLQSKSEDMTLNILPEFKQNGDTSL
In test [3] the target is M2 muscarinic receptor (Gi-coupled) (Homo sapiens, UniProt P08172). The format is cell-based.
Chain of M2 muscarinic receptor (Gi-coupled) (P08172 whole entry): as the sequence (P08172 whole entry) above
In test [4] the test system is Gαq-coupled T1R1/T1R3 heterodimeric taste receptor. To be noted: MIN6 cells; cited from earlier work.
The target of the next test is endogenous human P2Y1R (Homo sapiens, UniProt P47900). The test is classed as cell-based.
Chain of endogenous human P2Y1R (P47900 whole entry): as the sequence (P47900 whole entry) above
In a further test the target is A1AR (Homo sapiens, UniProt P30542). The format is cell-based.
Chain of A1AR (P30542 whole entry): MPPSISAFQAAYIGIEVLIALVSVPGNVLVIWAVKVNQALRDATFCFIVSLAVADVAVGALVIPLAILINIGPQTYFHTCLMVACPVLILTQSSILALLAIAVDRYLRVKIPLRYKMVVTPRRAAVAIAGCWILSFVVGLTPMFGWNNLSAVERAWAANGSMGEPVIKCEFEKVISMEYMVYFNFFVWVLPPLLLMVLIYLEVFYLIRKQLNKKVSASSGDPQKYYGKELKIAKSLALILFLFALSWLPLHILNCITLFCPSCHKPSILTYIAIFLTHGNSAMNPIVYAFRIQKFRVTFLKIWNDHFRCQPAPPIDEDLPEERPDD
The test system of the next test is Gα16. To be noted: 1 μM; cited from earlier work.
In a further test the target is Gi-coupled P2Y12R (Homo sapiens, UniProt Q9H244). The format is cell-based.
Chain of Gi-coupled P2Y12R (Q9H244 whole entry): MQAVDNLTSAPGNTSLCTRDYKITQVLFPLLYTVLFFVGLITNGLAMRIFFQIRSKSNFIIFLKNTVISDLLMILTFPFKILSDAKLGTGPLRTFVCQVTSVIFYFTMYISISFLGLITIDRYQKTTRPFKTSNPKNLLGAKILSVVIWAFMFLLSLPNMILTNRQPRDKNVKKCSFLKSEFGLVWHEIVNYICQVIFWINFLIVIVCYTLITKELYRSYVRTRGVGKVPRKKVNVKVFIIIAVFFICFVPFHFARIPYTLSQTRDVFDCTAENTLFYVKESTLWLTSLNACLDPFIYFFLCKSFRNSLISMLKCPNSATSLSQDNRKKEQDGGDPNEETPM
In a further test the target is recombinant human A2AAR (Homo sapiens, UniProt P29274). In words: CGS21680-induced cAMP accumulation in CHO cells expressing the A2AAR. To be noted: data not shown. The format is cell-based. A digest of the protocol: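 CHO cells stably expressing human A2AAR were grown in DMEM with 10% FBS, penicillin/streptomycin and glutamine, then plated in 96-well plates overnight. Cells were pretreated with test compound (300 nM) for 30 min or with pertussis toxin (200 ng/ml) overnight. Agonist was then added with rolipram (10 μM). Supernatant was removed, cells were lysed in 0.3% Tween-20, and cAMP was measured by AlphaScreen.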
Chain of recombinant human A2AAR (P29274 whole entry): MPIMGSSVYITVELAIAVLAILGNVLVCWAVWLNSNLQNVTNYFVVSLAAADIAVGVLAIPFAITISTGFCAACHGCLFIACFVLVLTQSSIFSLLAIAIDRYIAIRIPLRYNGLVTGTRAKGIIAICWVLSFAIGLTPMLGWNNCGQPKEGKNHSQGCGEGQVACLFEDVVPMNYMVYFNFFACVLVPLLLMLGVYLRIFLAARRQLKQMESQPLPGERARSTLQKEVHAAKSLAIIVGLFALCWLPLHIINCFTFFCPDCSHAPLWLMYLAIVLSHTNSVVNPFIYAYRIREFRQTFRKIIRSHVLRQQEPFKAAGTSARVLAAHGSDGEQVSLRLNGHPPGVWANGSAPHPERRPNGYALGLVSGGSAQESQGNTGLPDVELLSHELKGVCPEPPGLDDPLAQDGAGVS

Another test addresses P2Y12R (Gi-coupled) (Homo sapiens, UniProt Q9H244). The test is classed as cell-based.
The next test deals with platelet aggregation. To be noted: cited from earlier work.
In another test the target is endogenous A1AR (Mesocricetus auratus, UniProt A0A1U8BVR4). The test is classed as cell-based, Syrian hamster.
Chain of endogenous A1AR (A0A1U8BVR4 1-326): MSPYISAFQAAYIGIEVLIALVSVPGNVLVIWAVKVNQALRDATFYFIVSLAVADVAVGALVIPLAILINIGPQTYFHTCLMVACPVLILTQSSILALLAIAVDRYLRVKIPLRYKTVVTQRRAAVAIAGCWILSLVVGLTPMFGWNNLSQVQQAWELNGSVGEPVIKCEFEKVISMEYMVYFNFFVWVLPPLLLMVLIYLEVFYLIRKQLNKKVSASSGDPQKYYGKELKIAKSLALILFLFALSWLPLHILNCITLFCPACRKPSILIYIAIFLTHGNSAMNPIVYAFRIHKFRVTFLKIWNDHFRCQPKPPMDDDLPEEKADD
For test [5] the following is noted: cited from earlier work.
The target in test [6] is recombinant human A2BAR (Gαs) (Homo sapiens, UniProt P29275). The test is classed as cell-based.
Chain of recombinant human A2BAR (Gαs) (P29275 whole entry): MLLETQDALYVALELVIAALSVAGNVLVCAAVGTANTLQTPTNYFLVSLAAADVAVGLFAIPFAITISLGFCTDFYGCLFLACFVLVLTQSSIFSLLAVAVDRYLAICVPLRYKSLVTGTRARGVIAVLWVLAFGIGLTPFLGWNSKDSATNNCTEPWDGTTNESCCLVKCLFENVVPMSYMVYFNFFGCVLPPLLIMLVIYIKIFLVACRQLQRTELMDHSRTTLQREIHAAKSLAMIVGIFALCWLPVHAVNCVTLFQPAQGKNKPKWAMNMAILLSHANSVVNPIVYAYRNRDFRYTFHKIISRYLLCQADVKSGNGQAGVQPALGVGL
In test [7] the target is recombinant human M3 muscarinic receptor (Gαq) (Homo sapiens, UniProt P20309). The test is classed as cell-based.
Chain of recombinant human M3 muscarinic receptor (Gαq) (P20309 whole entry): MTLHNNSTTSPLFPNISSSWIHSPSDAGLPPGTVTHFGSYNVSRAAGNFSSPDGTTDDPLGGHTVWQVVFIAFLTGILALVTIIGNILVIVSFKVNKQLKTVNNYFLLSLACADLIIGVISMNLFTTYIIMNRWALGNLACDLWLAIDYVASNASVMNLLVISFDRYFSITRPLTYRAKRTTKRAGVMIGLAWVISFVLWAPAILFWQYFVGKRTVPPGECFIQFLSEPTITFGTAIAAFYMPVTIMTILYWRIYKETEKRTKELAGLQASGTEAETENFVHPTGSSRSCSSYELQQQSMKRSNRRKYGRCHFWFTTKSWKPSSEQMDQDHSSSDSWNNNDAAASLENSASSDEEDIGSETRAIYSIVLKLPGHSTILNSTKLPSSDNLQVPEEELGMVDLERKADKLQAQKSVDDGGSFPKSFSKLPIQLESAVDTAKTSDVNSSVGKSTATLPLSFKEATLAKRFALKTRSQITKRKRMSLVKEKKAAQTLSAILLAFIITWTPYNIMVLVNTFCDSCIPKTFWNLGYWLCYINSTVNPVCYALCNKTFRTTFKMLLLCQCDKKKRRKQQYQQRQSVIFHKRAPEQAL
For a further test, the target named is Gi-coupled A1AR (Homo sapiens, UniProt P30542). The test is classed as cell-based.
Chain of Gi-coupled A1AR (P30542 whole entry): as the sequence (P30542 whole entry) above
In a further test the target is Gαq-coupled P2Y1R (Homo sapiens, UniProt P47900). In words: Akt1/2/3 phosphorylation in 1321N1 cells expressing the P2Y1R. The format is cell-based. To be noted: UBO-QIC 100 nM. Summed up: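 1321N1 astrocytoma cells expressing human P2Y1R were seeded at 30,000 cells/100 μl in complete medium. After attachment they were serum-starved overnight, pretreated with test compound (100 nM) for 30 min, then given agonist in Hank's buffered salt solution for 20 min. Lysed cells were assayed for p-Akt1/2/3 (Ser473) by AlphaScreen SureFire. Mean ± SEM of 3 independent experiments in duplicate.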
Chain of Gαq-coupled P2Y1R (P47900 whole entry): as the sequence (P47900 whole entry) above

The test system of another test is ERK1/2 activation. In words: ERK1/2 activation mediated through various GPCRs. The test is classed as cell-based. Summed up:
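CHO (A1AR, M2, M3) or 1321N1 (P2Y1R) cells were seeded at 30,000 cells/100 μl and serum-starved overnight after attachment. Pretreatment was test compound or GO6983 (10 μM) for 30 min, or pertussis toxin (200 ng/ml) overnight. Agonists in Hank's buffered salt solution were applied for 5 min. Cells were lysed and p-ERK1/2 (Thr202/Tyr204) was read by AlphaScreen SureFire.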

Molecules are shown by their SMILES. Numbered stars: 1 amine (or outer) side, 2 acyl side, 3 side chain; on linkers, the order of the positions; unused ones are H or OH. Bridge positions count the residues as written; N and C are the ends. Square brackets hold non-standard residues; d marks the D form. Peptide text beside a SMILES is read from it. * marks the point of attachment. Leu(3R-OH,Nα-propionyl) = CCC(=O)N[C@H](C(=O)*)[C@H](O)C(C)C; X2 = CC(=O)NC(C(=O)OC(C(C)C)C(N[*:1])C(=O)[*:2])C(O)C(C)C; X1 = CC(C)[C@@H](O[*:3])[C@H](N[*:1])C(=O)[*:2]; NMeT = CN[CH](C(=O)O)[CH](C)O; dPhLac = O=C(O)[C@H](O)Cc1ccccc1; PhLac = O=C(O)[CH](O)Cc1ccccc1; NMeA = CN[CH](C)C(=O)O; NMeDha = C=C(NC)C(=O)O

Chain of P2Y12R (Gi-coupled) (Q9H244 whole entry): as the sequence (Q9H244 whole entry) above
Chain of P2Y1R (P47900 whole entry): as the sequence (P47900 whole entry) above
Chain of human A1AR (Gi-coupled) (P30542 whole entry): as the sequence (P30542 whole entry) above
Chain of M3 muscarinic receptor (P20309 whole entry): as the sequence (P20309 whole entry) above

On to `COc1ccc2c(c1)c(C1=C(c3c[nH]c4ccccc34)C(=O)NC1=O)cn2CCCN(C)C` [GO6983, 3-[1-[3-(dimethylamino)propyl]-5-methoxy-1H-indol-3-yl]-4-(1H-indol-3-yl)-1H-pyrrole-2,5-dione], for which the “Effect on ERK1/2 phosphorylation” value at M3 muscarinic receptor and on P2Y1R was “completely blocked” each time.

Turning to `C=C1C(=O)NC(C)C(=O)N(C)C(C)C(=O)NC(C(OC(=O)C(NC(C)=O)C(O)C(C)C)C(C)C)C(=O)N(C)C(C(C)OC)C(=O)OC(C)C(NC(C)=O)C(=O)OC(Cc2ccccc2)C(=O)N1C` (stereo not drawn) [YM-254890] (Ac-T[PhLac][NMeDha]A[NMeA][X2][NMeT](Me); ester 1-C; configuration not given here), the “Effect on release of GDP from Gαq” value in the test with Gαq [1] was “inhibits the release of GDP from Gαq”. The “Inhibition of fMLP-induced Ca2+ mobilization” value in the test on Gβγ is reported as “to a lesser extent than pertussis toxin”. Moreover, the “Inhibition of UTP-mediated Ca2+ release” value with Gαq [2] is “much larger inhibition”. Also, the “Effect on Gα15-mediated Ca2+ release” value with Gα15 is “only a small effect”.

For `C=C1C(=O)N[C@@H](C)C(=O)N(C)[C@@H](C)C(=O)N[C@@H]([C@H](OC(=O)[C@@H](NC(=O)CC)[C@H](O)C(C)C)C(C)C)C(=O)N(C)[C@@H]([C@@H](C)OC)C(=O)O[C@H](C(C)C)[C@H](NC(C)=O)C(=O)O[C@H](Cc2ccccc2)C(=O)N1C` [UBO-QIC, L-threonine, (3R)-N-acetyl-3-hydroxy-L-leucyl-(αR)-α-hydroxybenzenepropanoyl-2,3-didehydro-N-methylalanyl-L-alanyl-N-methyl-L-alanyl-(3R)-3-[[(2S,3R)-3-hydroxy-4-methyl-1-oxo-2-[(1-oxopropyl)amino]pentyl]oxy]-L-leucyl-N,O-dimethyl-, (7→1)-lactone] (Ac-[X1][dPhLac][NMeDha]A[NMeA][X1](Leu(3R-OH,Nα-propionyl))[NMeT](Me); ester 1-C), the “Effect on phosphorylation of protein kinase B (Akt)” value in the test on Gαi subunits was “no effect”. Moreover, the “Block of the maximal agonist effect in ERK1/2 phosphorylation” value on M2 muscarinic receptor, at P2Y1R and on A1AR was no more than 30% throughout. In addition, the “Effect on agonist effects (calcium)” value (at human A1AR (Gi-coupled); at P2Y1R (Gq-coupled); in test [3]; on P2Y12R (Gi-coupled)) was “completely blocked” in each case. Further, the “Effect on calcium responses” value (at human A1AR (Gi-coupled); at P2Y1R (Gq-coupled); in test [3]; on P2Y12R (Gi-coupled)) was “completely blocked” each time. Besides, the “Effect on ERK1/2 stimulation” value in [4] is “only partially reduced”. Moreover, the “Effect on MRS2365-mediated calcium transients” value on endogenous human P2Y1R is on record as “antagonizes”. Besides, the “Effect on Gα16” value with Gα16 is listed as “could inhibit Gα16”. Also, the “Effect on Akt1/2/3 activity” value at Gi-coupled P2Y12R and on Gi-coupled A1AR was “no effect” each time. Moreover, the “Effect on the maximum effect of 2MeSADP-stimulated Akt activity” value at Gi-coupled P2Y12R is on record as “modest but significant inhibition”. The “Effect on CGS21680-induced cAMP accumulation” value on recombinant human A2AAR is “did not affect”. Also, the “Effect on platelet aggregation” value with platelet aggregation is reported as “inhibit platelet aggregation”. Further, at endogenous A1AR, the “Effect on CPA-induced intracellular calcium mobilization” value was “completely blocked”. The “Effect on blood pressure” value in [5] is recorded as “decrease blood pressure”. In addition, the “Effect of inhibitor on NECA-induced cAMP accumulation” value in [6] was “did not show any effect”. Besides, in test [7], the “Effect of inhibitor on carbachol-induced Ca2+ transients” value is given as “completely blocked”. On Gαq-coupled P2Y1R, the “Effect on 2MeSADP-induced Akt1/2/3 phosphorylation” value was “completely inhibited”. Besides, the “Effect on ERK1/2 activation” value in the test on ERK1/2 activation (UBO-QIC 10 nM, initial experiment) is “little if any effect”. Further, the “Effect on agonist concentration-response curves, ERK1/2” value with ERK1/2 activation (in all cases (P2Y1, A1AR, M2, M3)) is listed as “somewhat non-parallel right shift”.

These data come from article PMC4839537 (Biochemical pharmacology, 2016).
